Test [1] deals with Mahlavu. Kind of test: Induction of apoptosis in human Mahlavu cells assessed as early apoptotic cells at 1 uM after 72 hrs by Annexin V-FITC/propidium iodide staining-based flow cytometric analysis (reference value: 0.24%). It counts as functional.
Test [2] deals with Huh-7. Kind of test: Induction of apoptosis in human HuH7 cells assessed as viable cells at 1 uM after 48 hrs by Annexin V-FITC/propidium iodide staining-based flow cytometric analysis (reference value: 97.42%). It counts as functional. Conditions: Huh-7, 48 h, read-out: Activity.
Test [3] concerns Mahlavu. Kind of test: Cell cycle arrest in human Mahlavu cells assessed as accumulation of cells at subG1 phase at 1 uM after 72 hrs by propidium iodide staining-based flow cytometric analysis (reference value: 22.4%). The class given is functional.
For test [4], the target named is T1, Mitogen-activated protein kinase kinase kinase 5 (Homo sapiens) (UniProt Q99683).
T1 sequence (whole entry): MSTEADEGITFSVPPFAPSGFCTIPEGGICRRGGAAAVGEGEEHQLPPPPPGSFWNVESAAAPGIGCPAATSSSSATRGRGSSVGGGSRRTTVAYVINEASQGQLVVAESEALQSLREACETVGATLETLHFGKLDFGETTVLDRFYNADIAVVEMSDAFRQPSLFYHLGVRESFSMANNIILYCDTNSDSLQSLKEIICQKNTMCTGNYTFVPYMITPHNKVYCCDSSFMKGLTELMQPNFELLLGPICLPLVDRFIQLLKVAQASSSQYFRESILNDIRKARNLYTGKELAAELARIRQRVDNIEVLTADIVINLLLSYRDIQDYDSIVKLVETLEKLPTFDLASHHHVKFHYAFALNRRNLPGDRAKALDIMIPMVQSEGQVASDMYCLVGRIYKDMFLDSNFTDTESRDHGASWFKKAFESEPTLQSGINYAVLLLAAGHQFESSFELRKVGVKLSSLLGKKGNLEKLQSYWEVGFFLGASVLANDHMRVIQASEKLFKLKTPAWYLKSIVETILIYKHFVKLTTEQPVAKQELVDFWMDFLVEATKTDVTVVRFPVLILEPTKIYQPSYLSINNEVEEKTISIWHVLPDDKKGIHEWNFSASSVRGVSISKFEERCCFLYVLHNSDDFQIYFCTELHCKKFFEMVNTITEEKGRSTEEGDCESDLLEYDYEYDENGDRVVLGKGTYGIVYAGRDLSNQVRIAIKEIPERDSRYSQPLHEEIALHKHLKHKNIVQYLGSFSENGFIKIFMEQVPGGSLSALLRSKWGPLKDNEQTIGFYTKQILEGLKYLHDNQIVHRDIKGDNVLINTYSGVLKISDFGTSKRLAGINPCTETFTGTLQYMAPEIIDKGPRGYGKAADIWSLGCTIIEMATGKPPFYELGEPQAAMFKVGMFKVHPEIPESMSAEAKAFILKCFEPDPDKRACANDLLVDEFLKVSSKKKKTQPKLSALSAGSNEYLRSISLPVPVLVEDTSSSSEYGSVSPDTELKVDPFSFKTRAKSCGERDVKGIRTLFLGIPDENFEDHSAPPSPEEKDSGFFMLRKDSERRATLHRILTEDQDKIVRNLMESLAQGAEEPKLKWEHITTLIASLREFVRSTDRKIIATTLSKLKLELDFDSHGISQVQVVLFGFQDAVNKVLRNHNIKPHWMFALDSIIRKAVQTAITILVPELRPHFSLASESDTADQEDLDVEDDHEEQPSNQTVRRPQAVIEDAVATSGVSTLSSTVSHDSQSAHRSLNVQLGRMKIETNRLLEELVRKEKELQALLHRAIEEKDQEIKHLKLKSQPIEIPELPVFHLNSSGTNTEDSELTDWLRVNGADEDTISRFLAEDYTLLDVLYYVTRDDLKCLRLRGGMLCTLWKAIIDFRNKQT
Kind of test: Inhibition of ASK1 Ser-966 phosphorylation in human HuH7 cells at 1 uM after 24 to 72 hrs by Western blot analysis. The class given is cell-based.

In test [5] the test system is Mahlavu. Kind of test: Cell cycle arrest in human Mahlavu cells assessed as accumulation of cells at G1 phase at 1 uM after 72 hrs by propidium iodide staining-based flow cytometric analysis (reference value: 44.6%). The class given is functional.
For test [6], the system named is Mahlavu. As to the kind of experiment: Cell cycle arrest in human Mahlavu cells assessed as accumulation of cells at G2/M phase at 1 uM after 72 hrs by propidium iodide staining-based flow cytometric analysis (reference value: 20%). The class given is functional.
Test [7] has as its system Huh-7. As to the kind of experiment: Induction of apoptosis in human HuH7 cells assessed as necrotic cells at 1 uM after 72 hrs by Annexin V-FITC/propidium iodide staining-based flow cytometric analysis (reference value: 0.43%). It counts as functional.
The subject of test [8] is Huh-7. Kind of test: Cell cycle arrest in human HuH7 cells assessed as accumulation of cells at G1 phase at 1 uM after 72 hrs by propidium iodide staining-based flow cytometric analysis (reference value: 51.6%). The class given is functional.
The subject of test [9] is Mahlavu. Kind of test: Induction of apoptosis in human Mahlavu cells assessed as late apoptotic cells at 1 uM after 48 hrs by Annexin V-FITC/propidium iodide staining-based flow cytometric analysis (reference value: 1.45%). It counts as functional.
In test [10] the test system is Mahlavu. As to the kind of experiment: Induction of apoptosis in human Mahlavu cells assessed as necrotic cells at 1 uM after 24 hrs by Annexin V-FITC/propidium iodide staining-based flow cytometric analysis (reference value: 0.13%). It counts as functional.
For test [11], the system named is Mahlavu. Kind of test: Induction of apoptosis in human Mahlavu cells assessed as viable cells at 1 uM after 72 hrs by Annexin V-FITC/propidium iodide staining-based flow cytometric analysis (reference value: 96.05%). Conditions: read-out: Activity. It counts as functional.
In test [12] the test system is Huh-7. As to the kind of experiment: Down-regulation of cyclin E protein expression in human HuH7 cells at 1 uM after 24 to 72 hrs by Western blot analysis. It counts as functional, cell-based.
The test system of test [13] is Mahlavu. As to the kind of experiment: Induction of apoptosis in human Mahlavu cells assessed as increase in cytochrome C levels at 1 uM by Hoechst staining-based assay. It counts as functional, cell-based.
For test [14], the system named is Mahlavu. As to the kind of experiment: Cell cycle arrest in human Mahlavu cells assessed as accumulation of cells at S phase at 1 uM after 24 hrs by propidium iodide staining-based flow cytometric analysis (reference value: 23.2%). The class given is functional.
Test [15] deals with Huh-7. Kind of test: Induction of apoptosis in human HuH7 cells assessed as late apoptotic cells at 1 uM after 72 hrs by Annexin V-FITC/propidium iodide staining-based flow cytometric analysis (reference value: 2.34%). It counts as functional.
In test [16] the test system is Huh-7. As to the kind of experiment: Down-regulation of CDK1 protein expression in human HuH7 cells at 1 uM after 24 to 72 hrs by Western blot analysis. The class given is functional, cell-based.
In test [17] the test system is Huh-7. Kind of test: Cell cycle arrest in human HuH7 cells assessed as accumulation of cells at subG1 phase at 1 uM after 24 hrs by propidium iodide staining-based flow cytometric analysis (reference value: 6.8%). The class given is functional.
Test [18] concerns Mahlavu. As to the kind of experiment: Cell cycle arrest in human Mahlavu cells assessed as accumulation of cells at subG1 phase at 1 uM after 24 hrs by propidium iodide staining-based flow cytometric analysis (reference value: 18.3%). The class given is functional.
Test [19] deals with Mahlavu. As to the kind of experiment: Down-regulation of cyclin E protein expression in human Mahlavu cells at 1 uM after 24 to 72 hrs by Western blot analysis. It counts as functional, cell-based.
Test [20] has as its system Mahlavu. As to the kind of experiment: Cytotoxicity against human Mahlavu cells after 48 hrs by RTCA analysis. It counts as functional, cell-based. In short, it runs like this: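 xCELLigence impedance real-time growth assay. Huh7 (2000) or Mahlavu (1000) cells plated, treated after 24 h at log phase with a 2-fold dilution series (4 steps) from a top concentration of 1. Cell index recorded every 10 min for 24 h, then every 30 min. Growth inhibition normalized to DMSO; IC50 taken at 24, 48, 72 h.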

Data on two molecules can be found in ChEMBL document CHEMBL4316592, “Synthesis of new derivatives of boehmeriasin A and their biological evaluation in liver cancer” (Eur J Med Chem, 2019).

Calls of active or inactive are those of the source. The rule behind the calls is not given here.

`COc1ccc2c3c(c4cc(OC)c(OC)cc4c2c1)CN1CCCC[C@@H]1C3`: the Activity is reported as 0.13% in the test with Mahlavu [1]; 26.9% in the test with Mahlavu [3]; 14.1% in the test on Mahlavu [5]; 49.9% in the test with Mahlavu [6]; 0.34% in the test with Huh-7 [7]; 24.3% in the test on Huh-7 [8]. The Activity turned out to be 7.07% with Mahlavu [9]; 0.57% in the test with Mahlavu [10]; 17.5% with Mahlavu [14]; 16.15% in the test with Huh-7 [15]; 13.6% in the test on Huh-7 [17]; 15% with Mahlavu [18]. Also, the viability at 1 µM with Huh-7 [2] amounted to 93.8%; in the test with Mahlavu [11], 85.3%. Also, the inhibition entry in test [4] is “Active”. Further, the outcome with Huh-7 [12], in the test with Mahlavu [13], in the test on Huh-7 [16] and in the test on Mahlavu [19] was Active. In the test with Mahlavu [20], 400 nM corresponded to half-maximal inhibition (IC50).
In the case of `COc1ccc2c3c(c4cc(OC)c(OC)cc4c2c1)CN1CCCCC1C3O` (racemic), the Activity in the test on Mahlavu [1] amounted to 0%; in the test on Mahlavu [3], 48.9%; in the test on Mahlavu [5], 9.5%; in the test with Mahlavu [6], 31.4%; in the test with Huh-7 [7] it was 0.13%; in the test with Huh-7 [8] it was 17.9%. The Activity came out at 0.98% in the test with Mahlavu [9]; 0.13% in the test on Mahlavu [10]; 14.3% in the test with Mahlavu [14]; 17.97% in the test on Huh-7 [15]; 23.1% with Huh-7 [17]; 16.5% in the test with Mahlavu [18]. In addition, the viability at 1 µM came to 94.2% in the test with Huh-7 [2] and 62.7% with Mahlavu [11]. Besides, the inhibition entry in test [4] was “Active”. Besides, the result with Huh-7 [12], in the test on Mahlavu [13], in the test on Huh-7 [16] and in the test with Mahlavu [19] was Active. For the same molecule, the midpoint of inhibition in the test on Mahlavu [20], the IC50, lay at 4 nM.
